S1P4 agonist: S1P4 receptor agonists, primary screen, cell-based; S1P4-expressing cell line, agonist reporter assay; Sphingosine 1-phosphate receptor 4 (Homo sapiens), O95977; activation, % at 4.98 µM; 220,000 tested, 0.35% active; in the data active means activation above about 11%;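 further: 0% = DMSO vehicle and 100% = reference agonist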
S1P3 antagonist: S1P3 receptor antagonists, primary screen, cell-based. inhibition, % at 4.98 µM. CHO S1P3 NFAT-BLA reporter, FRET fluorescence, antagonist mode. Sphingosine 1-phosphate receptor 3 (Homo sapiens), Q99500. 170,000 tested, 0.27% active;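 active means inhibition above the plate cutoff, the mean inhibition of test wells on that plate plus 3 SD, cut at about 28% in these data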;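 further: cells challenged with S1P at its EC80 of 0.8 µM; blue over green emission ratio from cleaved BLA substrate after 4 h stimulation; 0% = S1P-stimulated wells and 100% = unstimulated DMSO-only wells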
S1P4 antag: S1P4 receptor antagonists, primary screen, cell-based; S1P4-expressing cells, antagonist mode, reporter read-out; inhibition, % at 4.98 µM; Sphingosine 1-phosphate receptor 4 (Homo sapiens), O95977; 220,000 tested, 0.26% active; in the data active means inhibition above about 29%;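 further: 0% = wells stimulated with agonist and 100% = vehicle wells without agonist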
MDM2 E3 inh: MDM2-luciferase reporter signal enhancers, primary screen, MDM2 E3 ligase inhibitor project, cell-based, luminescence, 1536-well. E3 ubiquitin-protein ligase Mdm2 (Homo sapiens), Q00987. cell-based MDM2 ubiquitination luciferase reporter, 2 h; 0 = plate control, 100 = twice control, blank-subtracted. signal enhancement, % at 5 µM. 210,000 tested, 0.11% active. AID 1230, 2008;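 active means signal enhancement of 30% or more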;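 further: luminescence tracks abundance of the self-degrading MDM2-luciferase fusion protein; higher signal means inhibition of MDM2 E3 ligase activity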
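Material: stable MDM2–luciferase fusion reporter cells / Quantity: 2000 cells/well / Dosing: single 5 µM compound dose, 0.2% final DMSO / Buffer or medium: DMEM / Schedule: 4 h cell settling then 2 h compound exposure, 37 °C / Detection: luminescence with SteadyLite reagent, 15 min at room temperature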
Lmaj promast: Leishmania major promastigote growth inhibition, primary screen. Leishmania major promastigotes, resazurin fluorescence viability. inhibition, % at 10 µM. 200,000 tested, 9% active; in the data active means inhibition above about 50%;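 further: promastigotes grown with compound for 44 hours at 28 °C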
S1P4 ag conf: S1P4 receptor agonists, retest, confirmation, cell-based, high throughput | shares compounds with S1P4 agonist | 740 tested, 7% active | S1P4 agonist cell-based reporter assay | AID 1523, 2009 | activation, % at 4.98 µM; in the data active means activation above about 12%;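 further: 0% = vehicle and 100% = full reference agonist response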
S1P1 ag: S1P1 receptor agonists, human, counter-screen for S1P4 agonist project, cell-based | shares compounds with S1P4 agonist | S1P1 agonist cell-based assay, activation | activation, % at 4.98 µM | 740 tested, 4% active | AID 1563, 2009; in the data active means activation above about 21%;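 further: 0% = vehicle wells and 100% = reference agonist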
Target sequence (P21453 whole entry, looked up): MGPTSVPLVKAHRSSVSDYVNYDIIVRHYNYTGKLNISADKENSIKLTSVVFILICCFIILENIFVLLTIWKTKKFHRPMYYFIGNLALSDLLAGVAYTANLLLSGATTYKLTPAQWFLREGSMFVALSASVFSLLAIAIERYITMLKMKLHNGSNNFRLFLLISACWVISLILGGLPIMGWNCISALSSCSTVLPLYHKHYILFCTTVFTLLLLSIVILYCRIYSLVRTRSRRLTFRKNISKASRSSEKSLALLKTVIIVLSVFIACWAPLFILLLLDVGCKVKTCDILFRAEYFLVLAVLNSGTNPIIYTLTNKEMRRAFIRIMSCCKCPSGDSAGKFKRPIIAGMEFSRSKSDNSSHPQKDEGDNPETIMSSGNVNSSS
* = called active by the depositor; . = no result given. The full list was thinned out, with hits kept by preference.

SMILES	S1P4 agonist	S1P3 antagonist	S1P4 antag	MDM2 E3 inh	Lmaj promast	S1P4 ag conf	S1P1 ag
CCn1c(=O)c2c3c(sc2n2c(=S)[nH]nc12)CCC3	23*	.	-12	-3	-4	-2	-3
CCOC(=O)N1CCN(Cc2nc(-c3ccc(Cl)cc3)no2)CC1	37*	.	-4	-17	-7	-2	-3
CCC1CCCCN1S(=O)(=O)c1ccc(S(=O)(=O)N(Cc2ccccn2)CC2CCCO2)cc1 (configuration not stated)	0	0	-28	-2	17	.	.
COc1ccc(C)cc1NC(=O)c1ccc2c(SCC(=O)O)c3c(nc2c1)CCCC3	45*	-20	-12	.	.	-2	-3
CCN(c1ccccc1)S(=O)(=O)c1cc([N+](=O)[O-])ccc1N	17*	-2	-8	-12	2	19*	-5
Cn1c(NC(=O)CC(C)(C)C)cc(=O)n(C)c1=O	46*	17	-1	-40	-8	-2	-3
Cc1sc2ncnc(N3CCN(C(=O)c4ccco4)CC3)c2c1C	1	-8	3	-3	10	.	.
Cc1ccc(C(C[N+](=O)[O-])Sc2ccc(N)cc2)cc1 (configuration not stated)	1	-8	10	11	.	.	.
CC(C)OCCCn1c(=NC(=O)c2cccs2)c(C#N)cc2c(=O)n3ccccc3nc21	19*	-21	7	0	.	4	8
COc1ccc(N=c2oc3cc(O)ccc3cc2C(=O)NCC2CCCO2)c(OC)c1 (configuration not stated)	71*	-1	-51	2	11	2	-1
O=C(CCC1CCCCC1)Nc1nccs1	126*	-9	-4	-13	-4	-1	-2
O=C(CCN1C(=O)C2CCCCC2C1=O)Nc1ccc(F)c(F)c1F (configuration not stated)	-2	-20	-18	-24	-4	.	.
Cc1ccc(/C=N/n2c(C3CCCCC3)n[nH]c2=S)s1	21*	-9	-10	-6	37	-1	0
O=c1cc(-c2ccccc2)oc2ccc(O)cc12	0	-4	-24	-23	.	.	.
O=c1oc2c(CN3CCN(CCO)CC3)c(O)ccc2cc1-c1ccccn1	14*	8	1	.	.	6	3
COc1ccc(-n2cnnc2SCc2csc(-c3ccccc3)n2)cc1	1	12	-12	-41	-2	.	.
Cc1c(NS(=O)(=O)c2cccc3nsnc23)c(=O)n(-c2ccccc2)n1C	0	-9	-8	-6	-3	.	.
COc1cc(C2NC(=S)NC(C)=C2C(=O)Nc2cc(C)cc(C)c2)ccc1O (configuration not stated)	33*	-6	-11	-10	.	-1	-1
CCCCN=CC1=C(O)CC(c2ccccc2)CC1=O (configuration not stated)	2	-1	-25	-7	-7	.	.
Cc1ccc(C(C(=O)NCc2ccco2)N(C(=O)CNC(=O)c2cccs2)c2c(C)cccc2C)cc1 (configuration not stated)	81*	-1	-1	-9	10	-2	-2
Cc1ccc(C(=O)N/C(=C/c2ccc(-c3cccc([N+](=O)[O-])c3)o2)C(=O)NC(C)C)cc1	2	.	15	-11	2	.	.
COc1cccc(/C=C/C(=O)Nc2ccc3c(c2)OCCO3)c1OC	-1	-10	-9	-47	22	.	.
O=C(N/C(=C/c1ccc(Br)cc1)C(=O)N1CCCC1)c1cccs1	13*	-9	-2	-6	18	-2	-1
O=[n+]1c2c(n([O-])c3cc(F)ccc31)CCCC2	21*	4	-8	-1	-2	-2	-7
COc1cc2c(cc1OC)C(c1ccc(-c3ccc(Cl)cc3Cl)o1)=NCC2	0	.	-8	-6	27	.	.
O=c1c2c3c(sc2nc2sc(CN4CCOCC4)cn12)CCCC3	41*	2	-13	-7	5	-2	-4
Cc1cc(N(CCO)CCO)ccc1N=Nc1cc(F)ccc1F	11*	-17	4	-1	23	-2	-5
CCSc1ccc(-c2nn(-c3ccccc3)cc2/C=C(/C#N)C(=O)NCCCOC)cc1	3	5	-8	-10	5	.	.
O=C(CSc1ncn[nH]1)Nc1cc(S(=O)(=O)N2CCCC2)ccc1Cl	1	-23	-7	-3	-5	.	.

From PubChem
